The target of assay [1] is T1, DNA gyrase (Escherichia coli) (UniProt P0AES6+P0AES4).
In assay [2] the target is T1, DNA gyrase (Escherichia coli). The assay can be described thus: Maximum non-effective concentration against in vitro Escherichia coli DNA gyrase supercoiling activity was determined by coupled spectrophotometric ATPase assay. It is filed as protein-complex assay. An outline of the steps:
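E. coli DNA gyrase ATPase activity measured in a coupled spectrophotometric system with pyruvate kinase and lactate dehydrogenase, following NADH disappearance as ATP is consumed; supercoiling assay used for validation. Value reported as maximum non-effective concentration (MNEC), the highest inhibitor concentration showing no gyrase inhibition.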

The subject of assay [3] is Enterococcus faecium. The assay can be described thus: Compound was tested in vitro for antibacterial activity against Enterococcus faecium vanA E23-8. It is filed as functional. The method in brief: (§1)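 MIC by 2-fold agar dilution on Mueller-Hinton agar, inoculum 10⁴ CFU per spot.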
For assay [4], the system named is Staphylococcus epidermidis. The assay can be described thus: Compound was tested in vitro for antibacterial activity against Staphylococcus epidermidis ATCC 14990. Type of assay: functional. The method in brief:
as §1

For assay [5], the system named is Staphylococcus aureus. The assay can be described thus: Compound was tested in vitro for antibacterial activity against Staphylococcus aureus H19982. It is filed as functional. An outline of the steps:
as §1

The subject of assay [6] is Staphylococcus aureus. The assay can be described thus: Compound was tested in vitro for antibacterial activity against Staphylococcus aureus NovoR. Type of assay: functional. An outline of the steps:
as §1

In assay [7] the test system is Staphylococcus aureus. Briefly: Compound was tested in vitro for antibacterial activity against Staphylococcus aureus Coum-R. It is filed as functional. The method in brief: as §1
For assay [8], the system named is Staphylococcus aureus. The assay can be described thus: Compound was tested in vitro for antibacterial activity against Staphylococcus aureus Smith QR-54. Type of assay: functional. An outline of the steps:
as §1

Assay [9] has as its system Staphylococcus aureus. Briefly: Compound was tested in vitro for antibacterial activity against Staphylococcus aureus ATCC 25923. Type of assay: functional. An outline of the steps: as §1
For assay [10], the system named is Staphylococcus aureus. The assay can be described thus: Compound was tested in vitro for antibacterial activity against Staphylococcus aureus Smith. It is filed as functional. An outline of the steps:
as §1

Assay [11] has as its system Streptococcus pyogenes. The assay can be described thus: Compound was tested in vitro for antibacterial activity against Streptococcus pyogenes beta15. It is filed as functional. The method in brief:
as §1

Molecules are shown by their SMILES. ≈ marks a conversion by molar mass, not a printed value. Some results are limits rather than exact numbers.

For `Cc1nn(-c2cc(Cl)cc(Cl)c2)c2nc(Sc3cccc(C(=O)O)c3)nc(N)c12`, the MNEC in [1] worked out at 1 µg/mL.
`CCOC(=O)c1c(O)oc2cc(Oc3nc(N)c4c(CC)nn(-c5cc(Cl)cc(Cl)c5)c4n3)ccc2c1=O` returned an MNEC in assay [1] of 2 µg/mL.
For `Cc1ccc(Oc2nc(N)n3ncc(-c4ccc(Cl)c(Cl)c4)c3n2)cn1`, the MNEC in [1] is greater than 63 µg/mL; in [2] it was less than 16 µg/mL.
With `CCc1nn(-c2cccc(F)c2)c2nc(Oc3ccc4c(O)cc(=O)oc4c3)nc(N)c12`, in assay [1], the MNEC stood at 1 µg/mL.
The same measure, in the same setting: the figure for `CCc1nn(-c2cc(Cl)cc(Cl)c2)c2nc(Sc3cccc(C(=O)O)c3)nc(NC3CC3)c12` is 8 µg/mL.
In turn, `Cc1ccc(Oc2nc(N)c3c(C)nn(-c4cc(Cl)cc(Cl)c4)c3n2)cn1` registered an MNEC in assay [2] of 125 µg/mL.
For the molecule `CCc1nn(-c2cccc(F)c2)c2nc(Sc3cccc(C(=O)O)c3)nc(N)c12`, in assay [1], the MNEC came to 8 µg/mL.
Regarding `CCc1nn(-c2cc(Cl)cc(Cl)c2)c2nc(Oc3ccc(C)nc3)nc(N)c12`, the MNEC in assay [1] was greater than 16 µg/mL; in [2] it was less than 16 µg/mL.
The molecule `CCc1nn(-c2cc(Cl)cc(Cl)c2)c2nc(Oc3ccc4c(N(C)C)cc(=O)oc4c3)nc(N)c12` yielded an MNEC in assay [2] of 125 µg/mL.
The MIC is the lowest concentration found to suppress growth. High values mean a less susceptible organism, low ones a more susceptible organism. For `CCc1nn(-c2cc(Cl)cc(Cl)c2)c2nc(Sc3cccc(C(=O)O)c3)nc(N)c12`, the MIC is greater than 32 µg/mL in assay [3]; 0.5 µg/mL (≈ 1.09 µM) in assay [4]; 4 µg/mL (≈ 8.69 µM) in assay [5]; 32 µg/mL (≈ 69.5 µM) in assay [6]; 32 µg/mL (≈ 69.5 µM) in [7]; 2 µg/mL (≈ 4.34 µM) in assay [8]. Also, the MIC in assay [9] and in [10] was 16 µg/mL (≈ 34.8 µM) throughout. For the same molecule, the MNEC in [1] turned out to be 0.25 µg/mL.
As for `Nc1nc(Oc2ccc3c(O)cc(=O)oc3c2)nc2c1cnn2-c1cc(Cl)cc(Cl)c1`, the MNEC in assay [1] is 0.5 µg/mL.
Consider `Nc1nc(Sc2cccc(C(=O)O)c2)nc2c(-c3ccc(Cl)c(Cl)c3)cnn12`, for which the MIC in [3] was 32 µg/mL (≈ 74 µM); in assay [4], 4 µg/mL (≈ 9.25 µM); in assay [5] it was greater than 32 µg/mL; in assay [6], greater than 32 µg/mL; in assay [7], greater than 32 µg/mL; in assay [8] it was greater than 32 µg/mL. Also, the values for the MIC in [9], in assay [11] and in assay [10] were greater than 32 µg/mL, 0.5 µg/mL (≈ 1.16 µM) and greater than 32 µg/mL, respectively. The MNEC in assay [1] turned out to be 1 µg/mL.
`Cc1nn2c(N)nc(Oc3ccc4c(O)cc(=O)oc4c3)nc2c1C#N`: the MNEC in assay [1] amounted to 8 µg/mL.
On to `CCc1nn(-c2cc(Cl)cc(Cl)c2)c2nc(Oc3ccc4c(O)c(NC(C)=O)c(=O)oc4c3)nc(N)c12`, for which the MIC was greater than 32 µg/mL in assay [3]; 4 µg/mL (≈ 7.39 µM) in assay [4]; 4 µg/mL (≈ 7.39 µM) in assay [5]; 16 µg/mL (≈ 29.6 µM) in assay [6]; 16 µg/mL (≈ 29.6 µM) in assay [7]; 8 µg/mL (≈ 14.8 µM) in assay [8]. Also, the MIC was 16 µg/mL (≈ 29.6 µM) in assay [9], 1 µg/mL (≈ 1.85 µM) in assay [11] and 8 µg/mL (≈ 14.8 µM) in assay [10]. This molecule came in with an MNEC in [1] of 0.5 µg/mL.
In assay [1], `COc1ccc(-c2cnn3c(N)nc(Oc4ccc5c(O)cc(=O)oc5c4)nc23)cc1OC` came in with an MNEC of 0.1 µg/mL.
Same read-out and setting: with `Cc1nn2c(N)nc(Sc3cccc(C(=O)O)c3)nc2c1C#N` the figure was 0.5 µg/mL.
Regarding `CCOC(=O)c1cccc(Oc2nc(N)c3c(C)nn(-c4cc(Cl)cc(Cl)c4)c3n2)c1`, the MNEC in assay [2] came out at 63 µg/mL.
With `CO[C@@H]1[C@@H](OC(N)=O)[C@@H](O)[C@H](Oc2ccc3c(O)c(NC(=O)c4ccc(O)c(CC=C(C)C)c4)c(=O)oc3c2C)OC1(C)C` [NOVOBIOCIN], the MIC in [3] was found to be 8 µg/mL (≈ 13.1 µM); in [4] it was 0.12 µg/mL (≈ 0.196 µM); in assay [5], 0.25 µg/mL (≈ 0.408 µM); in assay [6] it was 8 µg/mL (≈ 13.1 µM); in assay [7], 16 µg/mL (≈ 26.1 µM); in assay [8], 8 µg/mL (≈ 13.1 µM). Besides, the MIC in [9] came out at 0.25 µg/mL (≈ 0.408 µM); in assay [11], 2 µg/mL (≈ 3.26 µM); in [10], 0.25 µg/mL (≈ 0.408 µM).
`CCc1nn(-c2cc(Cl)cc(Cl)c2)c2nc(Oc3ccc4c(O)c(C(C)=O)c(=O)oc4c3)nc(N)c12` showed an MNEC in assay [1] of 2 µg/mL.
`CCNc1nc(Sc2cccc(C(=O)O)c2)nc2c1c(CC)nn2-c1cc(Cl)cc(Cl)c1`: in assay [1], the MNEC stood at 8 µg/mL.
As for `CCc1nn(-c2cc(Cl)cc(Cl)c2)c2nc(Oc3ccc4c(O)cc(=O)oc4c3)nc(N)c12`, the MNEC in assay [1] amounted to 0.06 µg/mL.
`CCOC(=O)c1cccc(Oc2nc(N)c3c(CC)nn(-c4cc(Cl)cc(Cl)c4)c3n2)c1`: the MNEC in assay [2] was found to be 125 µg/mL.
On to `Cc1ccc(Oc2nc(N)c3cnn(-c4cc(Cl)cc(Cl)c4)c3n2)cn1`, for which the MNEC in [1] was greater than 125 µg/mL.
With `CCOC(=O)c1cccc(Oc2nc(N)c3cnn(-c4cc(Cl)cc(Cl)c4)c3n2)c1`, in assay [2], the MNEC turned out to be 125 µg/mL.
In the case of `Cc1nn(-c2cc(Cl)cc(Cl)c2)c2nc(Oc3ccc4c(O)cc(=O)oc4c3)nc(N)c12`, in assay [1], the MNEC was 0.25 µg/mL.
Same read-out and setting: with `Nc1nc(Sc2cccc(C(=O)O)c2)nc2c1cnn2-c1cc(Cl)cc(Cl)c1` the figure was 1 µg/mL.
Take `CCCCNC(=O)Nc1c(O)oc2cc(Oc3nc(N)c4c(CC)nn(-c5cc(Cl)cc(Cl)c5)c4n3)ccc2c1=O`: the MIC in [3] worked out at 16 µg/mL (≈ 26.7 µM); in assay [4] it was 4 µg/mL (≈ 6.68 µM); in [5] it was 4 µg/mL (≈ 6.68 µM); in assay [6] it was 8 µg/mL (≈ 13.4 µM); in assay [7] it was 8 µg/mL (≈ 13.4 µM); in assay [8], 2 µg/mL (≈ 3.34 µM). In addition, the MIC in assay [9] came out at 4 µg/mL (≈ 6.68 µM); in assay [11], 2 µg/mL (≈ 3.34 µM); in assay [10], 8 µg/mL (≈ 13.4 µM). In addition, in assay [1], the MNEC amounted to 0.5 µg/mL.
In turn, `CCc1nn(-c2cc(Cl)cc(Cl)c2)c2nc(Oc3ccc4c(C)cc(=O)oc4c3)nc(N)c12` returned an MNEC in assay [2] greater than 125 µg/mL.
In the case of `CCc1nn(-c2cc(Cl)cc(Cl)c2)c2nc(Oc3ccc4c(O)cc(=O)oc4c3)nc(NC3CC3)c12`, the MNEC in [1] came out at 4 µg/mL.

Source of the values: ChEMBL document CHEMBL1133340, “Design, synthesis, and structure-activity relationship studies of ATP analogues as DNA gyrase inhibitors” (2000).
